According to ChEMBL document CHEMBL1275571, “Impact of self-assembly properties on antibacterial activity of short acyl-lysine oligomers” (Antimicrob Agents Chemother, 2008):
Converted amounts (≈) assume the structure as drawn. Non-standard residues stand in square brackets, D forms with d. Residues, ends and D or L forms follow the SMILES beside them. *: point of attachment. Palmitoyl = CCCCCCCCCCCCCCCC(=O)*; 12Ado = NCCCCCCCCCCCC(=O)O

Experiments:
Escherichia coli = test: Antimicrobial activity against Escherichia coli ATCC 35218 by microdilution method; format: functional
Summary of the method: (§1)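 Overnight LB cultures were diluted 10,000-fold and used at 2 × 105 to 4 × 10^5 CFU/ml (LB pH 7.4). They were mixed 1:1 with compound in twofold serial dilutions from 0 to 50 μΜ. Plates were incubated overnight at 37°C and read by OD620. The MIC is the concentration giving 100% inhibition. Values are from at least two independent assays run in duplicate.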

Pseudomonas aeruginosa = test: Antimicrobial activity against Pseudomonas aeruginosa ATCC 9027 by microdilution method; format: functional; summary of the method: as §1
Staphylococcus aureus = test: Antimicrobial activity against Staphylococcus aureus ATCC 25923 by microdilution method; format: functional; summary of the method: as §1
Enterococcus faecalis = test: Antimicrobial activity against Enterococcus faecalis ATCC 29212 by microdilution method; format: functional; summary of the method: as §1
[1] = Cytotoxicity against human RBC assessed as hemolysis; format: organism-based; conditions: human red blood cells (RBC), read-out: LC50 (the source's name)
Summary of the method: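 Human red blood cells at 1% hematocrit incubated 3 h at 37°C with the compound in PBS (50 mM sodium phosphate, 150 mM NaCl, pH 7.4). Value is the concentration giving 50% hemolysis (LC50, μM). Values are rounded up to the nearest half unit, as means ± standard deviations of at least four independent experiments run in duplicate.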

Lipid bilayer [2] = test: Apparent affinity to phospholipid membrane in cell-free system at low concentration range of 0.16 to 2.5 uM
Summary of the method: (§2)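 Surface plasmon resonance on a POPC-POPG (3:1) small-unilamellar-vesicle bilayer on an L1 chip. Compound was in PBS pH 7.4 at the low series (0.16, 0.31, 0.62, 1.25, 2.5 μM), duplicate injections each. Affinity constants were calculated with a two-step binding model from the average of five duplicated binding curves.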

Lipid bilayer [3] = test: Apparent affinity to phospholipid membrane in cell-free system at high concentration range of 3.1 to 50 uM
Summary of the method: (§3)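 SPR on an L1 chip, with small unilamellar vesicles of POPC-POPG (3:1 molar ratio) as the bilayer. Compound was in PBS pH 7.4 and injected in the high series (3.1, 6.25, 12.5, 25, 50 μM), two injections per concentration. Association and dissociation curves were fitted to a two-step binding model. Constants come from five duplicated curves.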

Lipid bilayer [4] = test: Adhesion affinity to phospholipid membrane in cell-free system at low concentration range of 0.16 to 2.5 uM; summary of the method: as §2
Lipid bilayer [5] = test: Adhesion affinity to phospholipid membrane in cell-free system at high concentration range of 3.1 to 50 uM; summary of the method: as §3

## CCCCCC/C=C\CCCCCCCC(=O)N[C@@H](CCCCN)C(=O)N[C@@H](CCCCN)C(=O)NCCCCCCCCCCCC(=O)N[C@@H](CCCCN)C(N)=O
Escherichia coli
  MBC: 12.5 µM (≈ 10.4 µg/mL)
  MIC: 6 µM (≈ 5.01 µg/mL)
Pseudomonas aeruginosa
  MBC: 50 µM (≈ 41.8 µg/mL)
  MIC: 12.5 µM (≈ 10.4 µg/mL)
Staphylococcus aureus
  MBC: 6 µM (≈ 5.01 µg/mL)
  MIC: 3 µM (≈ 2.51 µg/mL)
Enterococcus faecalis
  MBC: 6 µM (≈ 5.01 µg/mL)
[1]
  HC50: 8.5 µM
Lipid bilayer [2]
  Kapp: 1.7 ×10⁷ /M
Lipid bilayer [3]
  Kapp: 4.5 ×10⁷ /M
Lipid bilayer [4]
  K: 2.1 ×10⁶ /M
Lipid bilayer [5]
  K: 1.5 ×10⁶ /M

## CCCCCCCCCCCCCCCC(=O)N[C@@H](CCCCN)C(=O)N[C@@H](CCCCN)C(=O)NCCCCCCCCCCCC(=O)N[C@@H](CCCCN)C(N)=O (Palmitoyl-KK[12Ado]K-NH2)
Escherichia coli
  MBC: > 50 µM
  MIC: 25 µM (≈ 20.9 µg/mL)
Pseudomonas aeruginosa
  MBC: > 50 µM
  MIC: > 25 µM
Staphylococcus aureus
  MBC: > 25 µM
  MIC: 6 µM (≈ 5.02 µg/mL)
Enterococcus faecalis
  MBC: > 25 µM
[1]
  HC50: 15 µM
Lipid bilayer [2]
  Kapp: 8.3 ×10⁷ /M
Lipid bilayer [3]
  Kapp: 4.3 ×10⁴ /M
Lipid bilayer [4]
  K: 2.2 ×10⁶ /M
Lipid bilayer [5]
  K: 4.3 ×10⁵ /M
